The values that follow come from ChEMBL document CHEMBL3272355, “Structure--activity relationships in cephalosporins prepared from penicillins. 1. 7beta-Acylamino derivatives of 3-benzyl- and 3-(3-pyridylmethyl)ceph-3-em-4-carboxylic acids” (1977).

Converted amounts (≈) assume the structure as drawn.

For assay [1], the system named is Escherichia coli. Kind of assay: Antibacterial activity against Escherichia coli assessed as growth inhibition after 18 hrs by serial dilution method. It is filed as functional. The method, boiled down: (§1)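 Agar dilution MIC: serial dilutions in nutrient agar, each spot-inoculated with 0.001 mL of undiluted overnight broth culture. MIC read after 18 h incubation at 37 °C.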

The subject of assay [2] is Shigella sonnei. Briefly: Antibacterial activity against Shigella sonnei assessed as growth inhibition after 18 hrs by serial dilution method. Type of assay: functional. Summed up: as §1
Assay [3] has as its system Staphylococcus aureus. Kind of assay: Antibacterial activity against Staphylococcus aureus Oxford assessed as growth inhibition after 18 hrs by serial dilution method. Type of assay: functional. The method, boiled down: as §1
For assay [4], the system named is Salmonella typhi. Kind of assay: Antibacterial activity against Salmonella typhi assessed as growth inhibition after 18 hrs by serial dilution method. The following applies: Salmonella enterica. Type of assay: functional, Salmonella enterica subsp. enterica serovar Typhi.
For assay [5], the system named is Klebsiella aerogenes. Briefly: Antibacterial activity against Klebsiella aerogenes assessed as growth inhibition after 18 hrs by serial dilution method. It is filed as functional. Summed up: as §1
The test system of assay [6] is Proteus mirabilis. Briefly: Antibacterial activity against Proteus mirabilis assessed as growth inhibition after 18 hrs by serial dilution method. Type of assay: functional. The method, boiled down: as §1
In assay [7] the test system is Staphylococcus aureus. Briefly: Antibacterial activity against beta-lactamase producing benzylpenicillin-resistant Staphylococcus aureus Russell assessed as growth inhibition after 18 hrs by serial dilution method. Type of assay: functional.

The MIC is the lowest concentration that inhibits growth of the organism. Consider `CC1=C(C(=O)O)N2C(=O)[C@@H](NC(=O)[C@H](N)c3ccccc3)[C@H]2SC1` [CEPHALEXIN ANHYDROUS], for which the MIC in assay [1] turned out to be 12.5 µg/mL (≈ 36 µM); in assay [2] it was 5 µg/mL (≈ 14.4 µM); in assay [3], 1.25 µg/mL (≈ 3.6 µM); in assay [4] it was 5 µg/mL (≈ 14.4 µM); in assay [5], 5 µg/mL (≈ 14.4 µM); in assay [6] it was 12.5 µg/mL (≈ 36 µM). Also, in assay [7], the MIC worked out at 5 µg/mL (≈ 14.4 µM).
Regarding `O=C(Cc1cccs1)N[C@@H]1C(=O)N2C(C(=O)[O-])=C(C[n+]3ccccc3)CS[C@H]12` [CEPHALORIDINE], the MIC was 5 µg/mL (≈ 12 µM) in assay [1]; 1.25 µg/mL (≈ 3.01 µM) in assay [2]; 0.02 µg/mL (≈ 0.0481 µM) in assay [3]; 1.25 µg/mL (≈ 3.01 µM) in assay [4]; 2.5 µg/mL (≈ 6.02 µM) in assay [5]; 5 µg/mL (≈ 12 µM) in assay [6]. The MIC in assay [7] is 1.25 µg/mL (≈ 3.01 µM).
Regarding `CC(=O)OCC1=C(C(=O)O)N2C(=O)[C@@H](NC(=O)Cc3cccs3)[C@H]2SC1` [CEPHALOTHIN], the MIC in assay [1] worked out at 5 µg/mL (≈ 12.6 µM); in assay [2], 5 µg/mL (≈ 12.6 µM); in assay [3] it was 0.12 µg/mL (≈ 0.303 µM); in assay [4], 12.5 µg/mL (≈ 31.5 µM); in assay [5], 5 µg/mL (≈ 12.6 µM); in assay [6] it was 5 µg/mL (≈ 12.6 µM). In addition, the minimum inhibitory concentration (MIC) in assay [7] came out at 0.5 µg/mL (≈ 1.26 µM).
